Results: ChEMBL document CHEMBL1125014, “Synthesis and structure-activity relationships of new 9-N-alkyl derivatives of 9(S)-erythromycylamine” (1990)
Values after ≈ are worked out from the molar mass of the structure shown.

How the values were obtained:
Type in all cases: functional
[1] = tested on: Streptococcus pyogenes; test: Effective dose against mice infected with streptococcus pyogenes after peroral administration (in vivo); settings: in Mus musculus, po
[2] = tested on: Haemophilus influenzae; test: MIC value was measured against haemophilus influenzae CL
[3] = tested on: Staphylococcus aureus; test: Effective dose against mice infected with Staphylococcus aureus after peroral administration (in vivo); settings: in Mus musculus, po
[4] = tested on: Streptococcus pneumoniae; test: MIC value measured against streptococcus pneumoniae Park1
[5] = tested on: Streptococcus pyogenes; test: MIC value measured against streptococcus pyogenes C203
[6] = tested on: Staphylococcus aureus; test: MIC value measured against staphylococcus aureus X1
[7] = tested on: Staphylococcus epidermidis; test: microbe, parasite or virus in culture
[8] = tested on: Haemophilus influenzae; test: MIC value was measured against haemophilus influenzae.
How it was run: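 Susceptibility determined by standard agar-dilution method against a panel of bacterial strains.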

[9] = tested on: Streptococcus pneumoniae; test: Effective dose against mice infected with streptococcus pneumoniae after peroral administration (in vivo); settings: in Mus musculus, po

| SMILES | ED50 [1] [mg/kg] | MIC [2] [µg/mL] | ED50 [3] [mg/kg] | MIC [4] [µg/mL] | MIC [5] [µg/mL] | MIC [6] [µg/mL] | MIC [7] [µg/mL] | MIC [8] [µg/mL] | ED50 [9] [mg/kg] |
| --- | --- | --- | --- | --- | --- | --- | --- | --- | --- |
| CCCCCCCCN[C@@H]1[C@H](C)[C@@H](O)[C@](C)(O)[C@@H](CC)OC(=O)[C@H](C)[C@@H](OC2CC(C)(OC)C(O)C(C)O2)[C@H](C)[C@@H](OC2OC(C)CC(N(C)C)C2O)[C@](C)(O)C[C@H]1C (stereo partly drawn) | 23 | 1 (≈ 1.18 µM) | > 50 | 0.015 (≈ 0.0177 µM) | 0.015 (≈ 0.0177 µM) | 0.5 (≈ 0.59 µM) | 0.25 (≈ 0.295 µM) | 1 (≈ 1.18 µM) | 46 |
| CC[C@H]1OC(=O)[C@H](C)[C@@H](OC2CC(C)(OC)C(O)C(C)O2)[C@H](C)[C@@H](OC2OC(C)CC(N(C)C)C2O)[C@](C)(O)C[C@@H](C)[C@H](NC2CCCC2)[C@H](C)[C@@H](O)[C@]1(C)O (stereo partly drawn) | 4 | 2 (≈ 2.49 µM) | 46 | 0.06 (≈ 0.0747 µM) | 0.06 (≈ 0.0747 µM) | 1 (≈ 1.25 µM) | 0.5 (≈ 0.623 µM) | 2 (≈ 2.49 µM) | 4 |
| CC[C@H]1OC(=O)[C@H](C)[C@@H](OC2CC(C)(OC)C(O)C(C)O2)[C@H](C)[C@@H](OC2OC(C)CC(N(C)C)C2O)[C@](C)(O)C[C@@H](C)[C@H](NC(C)CCCN(CC)CC)[C@H](C)[C@@H](O)[C@]1(C)O (stereo partly drawn) | 31 | 8 (≈ 9.13 µM) | 41 | 0.5 (≈ 0.571 µM) | 0.5 (≈ 0.571 µM) | 2 (≈ 2.28 µM) | 2 (≈ 2.28 µM) | 8 (≈ 9.13 µM) | 18 |
| CC[C@H]1OC(=O)[C@H](C)[C@@H](OC2CC(C)(OC)C(O)C(C)O2)[C@H](C)[C@@H](OC2OC(C)CC(N(C)C)C2O)[C@](C)(O)C[C@@H](C)[C@H](NCCCC#N)[C@H](C)[C@@H](O)[C@]1(C)O (stereo partly drawn) | 21 | 2 (≈ 2.49 µM) | 36 |  | 1 (≈ 1.25 µM) | 1 (≈ 1.25 µM) | 1 (≈ 1.25 µM) | 2 (≈ 2.49 µM) | 29 |
| CC[C@H]1OC(=O)[C@H](C)[C@@H](OC2CC(C)(OC)C(O)C(C)O2)[C@H](C)[C@@H](OC2OC(C)CC(N(C)C)C2O)[C@](C)(O)C[C@@H](C)[C@H](N(C)C)[C@H](C)[C@@H](O)[C@]1(C)O (stereo partly drawn) | 22 | 2 (≈ 2.62 µM) | > 44 |  | 0.25 (≈ 0.328 µM) | 4 (≈ 5.24 µM) | 2 (≈ 2.62 µM) | 2 (≈ 2.62 µM) | 44 |
| C=CCCCCCCCCCN[C@@H]1[C@H](C)[C@@H](O)[C@](C)(O)[C@@H](CC)OC(=O)[C@H](C)[C@@H](OC2CC(C)(OC)C(O)C(C)O2)[C@H](C)[C@@H](OC2OC(C)CC(N(C)C)C2O)[C@](C)(O)C[C@H]1C (stereo partly drawn) |  | 2 (≈ 2.25 µM) |  |  | 1 (≈ 1.13 µM) | 2 (≈ 2.25 µM) | 1 (≈ 1.13 µM) | 2 (≈ 2.25 µM) |  |
| CCCCN[C@@H]1[C@H](C)[C@@H](O)[C@](C)(O)[C@@H](CC)OC(=O)[C@H](C)[C@@H](OC2CC(C)(OC)C(O)C(C)O2)[C@H](C)[C@@H](OC2OC(C)CC(N(C)C)C2O)[C@](C)(O)C[C@H]1C (stereo partly drawn) | 13 | 1 (≈ 1.26 µM) | 15 | 0.015 (≈ 0.019 µM) | 0.06 (≈ 0.0758 µM) | 0.25 (≈ 0.316 µM) | 0.25 (≈ 0.316 µM) | 1 (≈ 1.26 µM) | 13 |
| CCCCCN[C@@H]1[C@H](C)[C@@H](O)[C@](C)(O)[C@@H](CC)OC(=O)[C@H](C)[C@@H](OC2CC(C)(OC)C(O)C(C)O2)[C@H](C)[C@@H](OC2OC(C)CC(N(C)C)C2O)[C@](C)(O)C[C@H]1C (stereo partly drawn) | 9 | 1 (≈ 1.24 µM) | 25 | 0.015 (≈ 0.0186 µM) | 0.06 (≈ 0.0745 µM) | 0.5 (≈ 0.621 µM) | 0.5 (≈ 0.621 µM) | 1 (≈ 1.24 µM) | 14 |
| CCCCCCCN[C@@H]1[C@H](C)[C@@H](O)[C@](C)(O)[C@@H](CC)OC(=O)[C@H](C)[C@@H](OC2CC(C)(OC)C(O)C(C)O2)[C@H](C)[C@@H](OC2OC(C)CC(N(C)C)C2O)[C@](C)(O)C[C@H]1C (stereo partly drawn) | 31 | 1 (≈ 1.2 µM) | > 50 | 0.015 (≈ 0.018 µM) | 0.015 (≈ 0.018 µM) | 0.25 (≈ 0.3 µM) | 0.25 (≈ 0.3 µM) | 1 (≈ 1.2 µM) | 33 |
| CC[C@H]1OC(=O)[C@H](C)[C@@H](OC2CC(C)(OC)C(O)C(C)O2)[C@H](C)[C@@H](OC2OC(C)CC(N(C)C)C2O)[C@](C)(O)C[C@@H](C)[C@H](NCC(C)(C)CO)[C@H](C)[C@@H](O)[C@]1(C)O (stereo partly drawn) | 20 | 1 (≈ 1.22 µM) | > 50 | 0.015 (≈ 0.0183 µM) | 0.03 (≈ 0.0365 µM) | 1 (≈ 1.22 µM) | 1 (≈ 1.22 µM) | 1 (≈ 1.22 µM) | 46 |
| CCCCCCN[C@@H]1[C@H](C)[C@@H](O)[C@](C)(O)[C@@H](CC)OC(=O)[C@H](C)[C@@H](OC2CC(C)(OC)C(O)C(C)O2)[C@H](C)[C@@H](OC2OC(C)CC(N(C)C)C2O)[C@](C)(O)C[C@H]1C (stereo partly drawn) | 18 | 4 (≈ 4.88 µM) | 39 | 0.008 (≈ 0.00977 µM) | 0.12 (≈ 0.146 µM) | 1 (≈ 1.22 µM) | 0.25 (≈ 0.305 µM) | 4 (≈ 4.88 µM) | 14 |
